The values that follow come from paper PMC7127420 (European Journal of Medicinal Chemistry, 2008).

Data set [1] has as its system human T-lymphocyte (CEM) cells. Briefly: Cytostatic activity in mock-infected CEM cells. The data set is classed as cell-based. The conditions noted are these: concentration required to reduce mock-infected CEM cell viability by 50%. In short, it runs like this: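 Mock-infected CEM cell cultures were run alongside the HIV-infected CEM cultures. CC50 was the compound concentration inhibiting CEM cell proliferation by 50%.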

The subject of data set [2] is HIV-1(IIIB). The conditions noted are these: ref [1], cited from earlier work; for EC50: read-out: EC50 HIV-1(IIIB), CEM cells.
In the next data set the target is recombinant HIV-2 RT (Human immunodeficiency virus type 2 subtype A, UniProt P04584). Briefly: Anti-reverse transcriptase assay, HIV-2 RT. The data set is classed as biochemical, HIV-2(ROD). In short, it runs like this: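 Recombinant RT derived from HIV-2(ROD). Substrate was [8-3H]dGTP (2.5 μM) on poly(C).oligo(dG)12–18 (0.1 mM), with inhibitor at various concentrations. Incubated 37 °C for 30 min, then stopped with yeast RNA and trichloroacetic acid in Na4P2O7 and held on ice 30 min. Acid-insoluble radioactivity was counted; IC50 was the concentration giving 50% inhibition of RT activity.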

The next data set has as its system HIV-2(ROD). The conditions noted are these: read-out: EC50 HIV-2(ROD); CEM cells; racemic mixture; ref [1]; cited from earlier work.
Data set [3] concerns human T-lymphocyte (CEM) cells. The conditions noted are these: mock-infected CEM cells; racemic mixture; ref [1]; cited from earlier work.
Data set [4] concerns HIV-1(IIIB). The experiment in a line: Inhibition of HIV-1. In kind it is cell-based, Human immunodeficiency virus type 1. The conditions noted are these: relative to 8.

Read-outs that look alike come from different tables or passages of the source.

Chain of recombinant HIV-2 RT (P04584 613-1171 limits assumed): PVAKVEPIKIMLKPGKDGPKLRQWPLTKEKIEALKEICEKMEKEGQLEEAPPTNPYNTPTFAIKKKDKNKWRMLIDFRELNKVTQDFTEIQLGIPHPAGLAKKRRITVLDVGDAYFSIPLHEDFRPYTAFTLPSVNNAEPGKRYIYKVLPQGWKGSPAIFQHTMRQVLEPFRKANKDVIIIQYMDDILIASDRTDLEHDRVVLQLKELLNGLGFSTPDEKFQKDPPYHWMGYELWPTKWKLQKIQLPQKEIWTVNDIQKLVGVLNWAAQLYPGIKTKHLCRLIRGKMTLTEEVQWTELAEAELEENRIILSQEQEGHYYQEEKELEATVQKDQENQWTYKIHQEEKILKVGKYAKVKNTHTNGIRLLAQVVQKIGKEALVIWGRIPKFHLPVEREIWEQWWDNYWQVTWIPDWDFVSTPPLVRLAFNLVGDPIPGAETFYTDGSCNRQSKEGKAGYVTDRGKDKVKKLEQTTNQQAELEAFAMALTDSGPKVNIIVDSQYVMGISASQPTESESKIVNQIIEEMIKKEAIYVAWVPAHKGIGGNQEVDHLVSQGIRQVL
Chain of recombinant HIV-2 RT (P04584 613-1051 partner limits assumed): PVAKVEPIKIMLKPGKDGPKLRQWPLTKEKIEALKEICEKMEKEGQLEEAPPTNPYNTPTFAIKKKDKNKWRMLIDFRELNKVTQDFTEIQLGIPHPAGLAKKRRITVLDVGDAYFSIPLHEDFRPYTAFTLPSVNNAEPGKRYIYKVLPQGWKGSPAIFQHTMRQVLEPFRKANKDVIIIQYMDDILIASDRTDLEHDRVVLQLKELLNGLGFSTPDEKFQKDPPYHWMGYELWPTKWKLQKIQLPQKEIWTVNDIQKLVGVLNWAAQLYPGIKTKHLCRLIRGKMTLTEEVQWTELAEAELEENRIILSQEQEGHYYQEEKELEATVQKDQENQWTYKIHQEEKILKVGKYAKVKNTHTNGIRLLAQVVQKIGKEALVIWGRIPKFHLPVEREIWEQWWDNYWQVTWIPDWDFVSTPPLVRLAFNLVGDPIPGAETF

Turning to “2-Adamantan-1-ylmethyl-3-(2-dimethylaminoethyl)-thiazolidin-4-one [Compound 20]”, the CC50 (usually the concentration at which the toxic effect on the cells reaches its halfway point) in data set [1] came out at 43 ± 20.1 µM.
Turning to `Cc1cc(C)nc(N2C(=O)CSC2C23CC4CC(CC(C4)C2)C3)c1` (single isomer, unassigned) [levo isomer], the “fold less active than the (+)-isomer (anti-HIV-1 activity)” value in the data set with HIV-1(IIIB) [2] is recorded as “more than 60 fold”.
Regarding `Cc1cc(C)nc(N2C(=O)CS[C@@H]2C23CC4CC(CC(C4)C2)C3)c1` (single isomer, unassigned; (+)) [7 (R enantiomer), (+)-2-adamantan-1-yl-3-(4,6-dimethyl-pyridin-2-yl)-thiazolidin-4-one, reference compound], the IC50 (as a rule, the concentration needed to halve the response being measured) on recombinant HIV-2 RT is over 600 µM. Further, the EC50 (commonly the concentration needed to bring the measured effect to its halfway point) with HIV-1(IIIB) [2] is 0.178 µM.
For the compound `Cc1cc(C)nc(N2C(=O)CSC2C23CC4CC(CC(C4)C2)C3)c1` (stereo not shown) [Compound 7, 2-adamantan-1-yl-3-(4,6-dimethylpyridin-2-yl)-thiazolidin-4-one], the EC50 with HIV-1(IIIB) [2] was 0.35 ± 0.175 µM; in the data set on HIV-2(ROD), over 12 µM. For the same compound, the cytotoxic concentration (CC50) in data set [3] was 42 ± 8.1 µM.
Turning to `Cc1ccnc(N2C(=O)CSC2C23CC4CC(CC(C4)C2)C3)n1` (stereo not shown) [Compound 10, 2-Adamantan-1-yl-3-(4-methylpyrimidin-2-yl)-thiazolidin-4-one], the “fold reduction in antiviral potency (anti-HIV-1)” value in the data set with HIV-1(IIIB) [4] was 6 fold.
For `Cc1cc(C)nc(N2C(=O)CSC2CC23CC4CC(CC(C4)C2)C3)n1` (stereo not shown) [Compound 12, 2-Adamantan-1-ylmethyl-3-(2,6-methylpyrimidin-2-yl)-thiazolidin-4-one], the “fold reduction in antiviral potency (anti-HIV-1)” value with HIV-1(IIIB) [4] is on record as 13 fold.
In the case of `O=C1CSC(c2c(Cl)cccc2Cl)N1CC12CC3CC(CC(C3)C1)C2` (stereo not shown) [Compound 24, 3-Adamantan-1-ylmethyl-2-(2,6-dichlorophenyl)-thiazolidin-4-one], the IC50 on recombinant HIV-2 RT is at least 600 µM.
Same read-out and setting: the figure for `O=C1CSC(c2c(Cl)cccc2Cl)N1CCC12CC3CC(CC(C3)C1)C2` (stereo not shown) [Compound 25, 3-(2-Adamantan-1-ylethyl)-2-(2,6-dichlorophenyl)-thiazolidin-4-one] is over 600 µM; for `O=C1CSC(c2c(F)cccc2F)N1CC12CC3CC(CC(C3)C1)C2` (stereo not shown) [Compound 28, 3-Adamantan-1-ylmethyl-2-(2,6-difluorophenyl)-thiazolidin-4-one] it is over 600 µM; for `O=C1CSC(c2c(F)cccc2F)N1CCC12CC3CC(CC(C3)C1)C2` (stereo not shown) [Compound 29, 3-(2-Adamantan-1-ylethyl)-2-(2,6-difluorophenyl)-thiazolidin-4-one] it is at least 600 µM.
